# Results: article PMC12491069 (Bioorganic & medicinal chemistry letters, 2025)
# Where two headings read alike, the source gives them in different places.
# Experiments:
# Format in all cases: cell-based
# HUVEC = test: MTT cytotoxicity assay, HUVEC; conditions: read-out: IC50 HUVEC
# Outline: (§1)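 MTT viability assay run in parallel on MCF-7, HeLa and non-cancerous HUVEC cells. Test concentrations: benzimidazole derivatives at 50–250 μM and benzothiazole derivatives at 5–100 μM. IC50 derived from the MTT read-out.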
# HeLa = test: MTT cytotoxicity assay, HeLa; conditions: read-out: IC50 HeLa
# Outline: as §1
# MCF-7 = test: MTT cytotoxicity assay, MCF-7
# Outline: as §1
# [1] = read-out: IC50 MCF-7, MTT, MCF-7 cells
SMILES,"IC50 (HUVEC; Homo sapiens, HUVEC) [µM]","IC50 (HeLa; Homo sapiens, HeLa) [µM]","IC50 (MCF-7; Homo sapiens, MCF7, read-out: IC50 MCF-7) [µM]","IC50 (HUVEC; MTT, non-cancerous HUVEC line) [µM]","IC50 (HeLa; MTT, HeLa cells) [µM]",IC50 (MCF-7; [1]) [µM]
COc1cccc2c1C(=O)c1c(O)c3c(c(O)c1C2=O)C[C@@](O)(C(=O)CO)C[C@@H]3O[C@H]1C[C@H](N)[C@H](O)[C@H](C)O1 [Doxorubicin],93 ± 0.54,1.45 ± 0.15,17.44 ± 0.04,–,–,–
N#Cc1ccc(COC[C@H]2O[C@@H](n3c(NCc4ccc(Cl)c(Cl)c4)nc4c(N)ncnc43)[C@H](O)[C@@H]2O)cc1 [VER-155008],–,–,–,150 ± 2.23,55.26 ± 0.25,23.9 ± 1.09
Nc1c(C(=O)Nc2ccc(F)cc2)sc2nc(-c3cccs3)cc(C(F)(F)F)c12 [FDI-6],–,–,–,240.3 ± 1.14,18.9 ± 0.89,25.8 ± 2.41
